Source: ChEMBL document CHEMBL3352816, “Synthesis and antiproliferative activity of imidazo[2,1-b][1,3,4]thiadiazole derivatives” (Bioorg Med Chem Lett, 2014)
Active and inactive are the calls of the source. No cut-off for these calls is given here.

How the values were obtained:
[1] = Cell cycle arrest in human NALM6 cells assessed as accumulation at subG1 phase after 48 hrs using propidium iodide by FACS analysis; assay type: functional, cell-based; conditions: NALM-6
Method in brief: (§1)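 Reh and Nalm6 cells exposed 48 h to 0.1, 0.5, 1 and 5 µM, harvested, stained with propidium iodide and analysed by flow cytometry. Gated fractions were sub G1, G1, S and G2. DMSO-treated cells served as vehicle control. Three independent experiments for Reh and two for Nalm6.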

[2] = test system: REH; experiment: Induction of apoptosis in human REH cells assessed as induction of ROS production at 100 nM after 10 mins by flow cytometric analysis (reference value: 0.33 %); assay type: functional
[3] = test system: REH; experiment: Induction of apoptosis in human REH cells assessed as induction of ROS production at 10 uM after 10 mins by flow cytometric analysis (reference value: 0.33 %); assay type: functional
[4] = Growth inhibition of human Colon cancer cells; assay type: functional; conditions: Cancer cell lines
[5] = Growth inhibition of human Prostate cancer cells; assay type: functional; conditions: Cancer cell lines
[6] = test system: REH; experiment: Cell cycle arrest in human REH cells assessed as accumulation at subG1 phase after 48 hrs using propidium iodide by FACS analysis; assay type: functional, cell-based; method in brief: as §1
[7] = test system: REH; experiment: Induction of apoptosis in human REH cells assessed as induction of ROS production at 1 uM after 15 mins by flow cytometric analysis (reference value: 0.09 %); assay type: functional
[8] = test system: REH; experiment: Induction of apoptosis in human REH cells assessed as induction of ROS production at 1 uM after 60 mins by flow cytometric analysis (reference value: 0.09 %); assay type: functional
[9] = test system: REH; experiment: Induction of apoptosis in human REH cells assessed as induction of ROS production at 500 nM after 10 mins by flow cytometric analysis (reference value: 0.33 %); assay type: functional
[10] = test system: REH; experiment: Induction of apoptosis in human REH cells assessed as loss of mitochondrial membrane potential at 1 uM after 48 hrs using Jc-1 staining by flow cytometric analysis; assay type: functional, cell-based
Method in brief: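 Mitochondrial membrane potential in Reh cells after 48 h at 0.1, 0.5, 1 and 5 µM. Cells stained with JC-1 and analysed by flow cytometry as the ratio of red (aggregate) to green (monomer) fluorescent cells. 2,4-DNP-treated cells served as positive control.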

[11] = test system: NALM-6; experiment: Cytotoxicity against human NALM6 cells assessed as reduction in cell viability at 0.1 to 10 uM by trypan blue exclusion assay; assay type: functional, cell-based; conditions: TDE = time-dependent effect
Method in brief: (§2)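 Reh, K562 and Nalm6 leukemic cells were treated with 10, 50, 100 and 250 µM or with 0.1, 0.5, 1, 5 and 10 µM (compounds dissolved in DMSO). Viability was scored by trypan blue after 24, 48 and 72 h. DMSO-treated cells served as vehicle control.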

[12] = test system: REH; experiment: Cytotoxicity against human REH cells assessed as reduction in cell viability at 0.1 to 10 uM by trypan blue exclusion assay; assay type: functional, cell-based; conditions: TDE = time-dependent effect; method in brief: as §2
[13] = test system: REH; experiment: Cell cycle arrest in human REH cells assessed as reduction of cells in G1 phase after 48 hrs using propidium iodide by FACS analysis; assay type: functional, cell-based; method in brief: as §1
[14] = test system: REH; experiment: Induction of apoptosis in human REH cells assessed as late apoptotic cells at 1 uM after 48 hrs using annexin-v-FITC/propidium iodide by FACS analysis (reference value: 5.51 %); assay type: functional
[15] = Growth inhibition of human Melanoma cells; assay type: functional; conditions: Melanoma cell
[16] = test system: REH; experiment: Induction of apoptosis in human REH cells assessed as induction of ROS production at 1 uM after 30 mins by flow cytometric analysis (reference value: 0.09 %); assay type: functional
[17] = Growth inhibition of human Ovarian cancer cells; assay type: functional; conditions: Cancer cell lines
[18] = Growth inhibition of human Renal cancer cells; assay type: functional; conditions: Cancer cell lines
[19] = test system: REH; experiment: Cytotoxicity against human REH cells assessed as reduction in cell viability at 3 uM after 24 to 72 hrs by trypan blue exclusion assay; assay type: functional, cell-based
[20] = test system: NALM-6; experiment: Cytotoxicity against human NALM6 cells assessed as reduction in cell viability after 24 to 72 hrs by trypan blue exclusion assay; assay type: functional, cell-based; method in brief: as §2
[21] = test system: HEK293; experiment: Cytotoxicity against HEK293 cells assessed as induction of cell death at 3 uM after 24 to 72 hrs by live-dead cell assay; assay type: cell-based; conditions: human, hek293, 3 µM; in the assay text read “24 to 48 hrs” for “24 to 72 hrs”
Method in brief: (§3)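 Reh leukemic and 293T human kidney epithelial cells were treated at 3 µM and compared by live-dead cell assay at 24 and 48 h.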

[22] = Growth inhibition of human NSCLC cells; assay type: functional
[23] = test system: REH; experiment: Cell cycle arrest in human REH cells assessed as reduction of cells in S phase after 48 hrs using propidium iodide by FACS analysis; assay type: functional, cell-based; method in brief: as §1
[24] = test system: REH; experiment: Cytotoxicity against human REH cells assessed as induction of cell death at 3 uM after 24 to 72 hrs by live-dead cell assay; assay type: functional, cell-based; conditions: in the assay text read “24 to 48 hrs” for “24 to 72 hrs”; method in brief: as §3
[25] = test system: REH; experiment: Induction of apoptosis in human REH cells assessed as induction of ROS production at 5 uM after 10 mins by flow cytometric analysis (reference value: 0.33 %); assay type: functional
[26] = test system: REH; experiment: Induction of apoptosis in human REH cells assessed as induction of ROS production at 1 uM after 10 mins by flow cytometric analysis (reference value: 0.09 %); assay type: functional
[27] = Cell cycle arrest in human NALM6 cells assessed as reduction of cells in G2/M phase after 48 hrs using propidium iodide by FACS analysis; assay type: functional, cell-based; conditions: NALM-6; method in brief: as §1
[28] = test system: REH; experiment: Cytotoxicity against human REH cells assessed as reduction in cell viability at 5 to 10 uM after 48 to 72 hrs by MTT assay; assay type: functional, cell-based
Method in brief: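 MTT viability read-out in leukemic cells treated with 10, 50, 100 and 250 µM or with 0.1, 0.5, 1, 5 and 10 µM. Cells harvested after 48 and 72 h. Compounds dissolved in DMSO.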

[29] = test system: REH; experiment: Induction of apoptosis in human REH cells assessed as induction of ROS production at 1 uM after 10 mins by flow cytometric analysis (reference value: 0.33 %); assay type: functional
[30] = test system: K562; experiment: Cytotoxicity against human K562 cells assessed as reduction in cell viability after 24 to 72 hrs by trypan blue exclusion assay; assay type: functional, cell-based; method in brief: as §2
[31] = test system: REH; experiment: Induction of apoptosis in human REH cells assessed as PARP cleavage after 48 hrs by Western blot analysis; assay type: functional, cell-based
Method in brief: (§4)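 Reh cell lysates were prepared after 48 h treatment at 500 nM and 1 µM, with DMSO-treated cells as control. Western blotting used primary antibodies against KU70, PARP1, caspase 3, BID, caspase 9, FAS and caspase 8, with tubulin also probed.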

[32] = Growth inhibition of human Leukemia cells; assay type: functional; conditions: Leukemia cell
[33] = Growth inhibition of human Breast cancer cells; assay type: functional; conditions: Cancer cell lines
[34] = test system: HEK293; experiment: Cytotoxicity against HEK293 cells assessed as reduction in cell viability at 3 uM after 24 to 72 hrs by trypan blue exclusion assay; assay type: cell-based; conditions: human, hek293, 3 µM
[35] = test system: REH; experiment: Induction of apoptosis in human REH cells assessed as caspase 8 cleavage after 48 hrs by Western blot analysis; assay type: functional, cell-based; method in brief: as §4

SMILES: O=Cc1c(-c2ccc(Br)cc2)nc2sc(Cc3ccccc3)nn12
- Activity [1]: Dose-dependent effect
- Activity [2]: 0.77%
- Activity [3]: 0.41%
- GI50 [4]: 2.2 µM
- TGI [4]: 10 µM
- CC50 ([4]; read-out: LC50 (the source's name)): 81.3 µM
- GI50 [5]: 3 µM
- TGI [5]: 24.6 µM
- Activity [6]: Dose-dependent effect
- Activity [7]: 0.09%
- Activity [8]: 0.12%
- Activity [9]: 0.86%
- Activity [10]: Dose-dependent effect
- Activity [11]: tde
- Activity [12]: tde
- Activity [13]: Dose-dependent effect
- Activity [14]: 51.32%
- GI50 [15]: 3.2 µM
- LC50 [15]: 81.3 µM
- TGI [15]: 19.5 µM
- Activity [16]: 0.06%
- GI50 [17]: 4.2 µM
- TGI [17]: 41.7 µM
- GI50 [18]: 3.2 µM
- LC50 [18]: 93.3 µM
- TGI [18]: 20 µM
- Activity [19]: Active
- Activity [20]: Dose-dependent effect
- Activity [21]: Non-toxic
- GI50 [22]: 4.2 µM
- LC50 (concentration killing 50% of cells) [22]: 95.5 µM
- TGI [22]: 30.2 µM
- Activity [23]: Dose-dependent effect
- Activity [24]: Active
- Activity [25]: 0.62%
- Activity [26]: 0.36%
- Activity [27]: Dose-dependent effect
- Activity [28]: Active
- Activity [29]: 0.28%
- Activity [30]: Dose-dependent effect
- Activity [31]: Dose-dependent effect
- GI50 [32]: 1.41 µM
- TGI [32]: 13.5 µM
- GI50 [33]: 3.5 µM
- TGI [33]: 28.2 µM
- Activity [34]: Non-toxic
- Activity [35]: Active
